Consider six compounds from ChEMBL document CHEMBL1122346, “Antihypertensive activity of 6-arylpyrido[2,3-d]pyrimidin-7-amine derivatives. 2. 7-Acyl amide analogues” (J Med Chem, 1983).

One may read the pKa as the negative logarithm of the acid dissociation constant. One may read the half-life as the time in which the quantity being followed falls by half.

Data set [1] is filed under the species Rattus norvegicus. Description: Maximum percent decrease in blood pressure in SHR ( hour post dose in parentheses). It is filed as functional.
For data set [2], the system named is Rattus norvegicus. Description: Antihypertensive activity in conscious spontaneously hypertensive rats 10 hr following 50 mg/kg p.o.; Range 10-20%. It is filed as functional. The following applies: route oral.
Data set [3] deals with Rattus norvegicus. Description: Antihypertensive activity rating in conscious SHR after 18 hr post dose at 50 mg/kg (po); Range 10-20%. It is filed as functional.
Data set [4] concerns Rattus norvegicus. Description: Antihypertensive activity in conscious spontaneously hypertensive rats 2 hr following 50 mg/kg p.o.; No significant reduction. It is filed as functional. The following applies: route oral.
For data set [5], the system named is Rattus norvegicus. As to the kind of experiment: Antihypertensive activity rating in conscious SHR after 10 h post dose at 10 mg/kg (po); 0=No significant reduction. It is filed as functional.
Data set [6] concerns Rattus norvegicus. As to the kind of experiment: Antihypertensive activity rating in conscious SHR after 2 hr post dose at 10 mg/kg (po); 0=No significant reduction. It is filed as functional.
Data set [7] is described as follows: Solubility, determined in 0.1 N HCl. It is filed as physicochemical. The following applies: read-out: S. In short, it runs like this:
(§1)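 Dissolved compound was quantified by UV absorption. For the pH 7 value, the acidic solution was brought to pH 7 to give the unprotonated base, the precipitate was removed, and the supernatant was assayed again by UV.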

Data set [8] in a line: Solubility, determined in phosphate buffer at pH 7. The format is physicochemical. The method, boiled down:
as §1

Data set [9] can be described thus: Half-life measured in 1:1 ratio of MeOH and phosphate buffer at pH 7; Stable. The format is ADME. The method, boiled down:
(§2)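 Hydrolytic stability was tested at room temperature on solutions of ca. 0.001-0.002%. Media were 0.1 N HCl (pH ~1.5), 50% MeOH/pH 7 phosphate buffer (pH ~8.0), and 50% MeOH/0.05 N aqueous NaOH (pH ~12.2). Changes in the UV spectrum were followed over 2 weeks.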

In data set [10] the test system is Rattus norvegicus. Description: Antihypertensive activity rating in conscious SHR after 2 hr post dose at 50 mg/kg (po); Range 10-20%. It is filed as functional.
The subject of data set [11] is Rattus norvegicus. As to the kind of experiment: Antihypertensive activity rating in conscious SHR after 24 hr post dose at 50 mg/kg (po). The format is functional.
For data set [12], the system named is Rattus norvegicus. As to the kind of experiment: Antihypertensive activity rating in conscious SHR after 24-72 hr post dose at 10 mg/kg (po); Range 10-20%. It is filed as functional.
Data set [13] concerns Rattus norvegicus. Description: Antihypertensive activity rating in conscious SHR after 10 hr post dose at 10 mg/kg (po); Range 10-20%. The format is functional.
Data set [14] deals with Rattus norvegicus. Description: Antihypertensive activity rating in conscious SHR after 10 hr post dose at 50 mg/kg (po). It is filed as functional.
Data set [15] can be described thus: Half-life measured in 0.1 N HCl (*-<5% change after 14 days at 25 degrees C; Stable. The format is ADME. The following applies: buffer, 336 h. The method, boiled down:
as §2

The nature of data set [16]: pKa value, measured in 67% of DMF. The format is physicochemical. The following applies: 67% DMF. In short, it runs like this:
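Dissociation constants were found by potentiometric titration in 67% N,N-dimethylformamide/water.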

A short description of data set [17]: Half-life measured in 1:1 ratio of MeOH and phosphate buffer at pH 7; 15-17. The following applies: 1:1 MeOH / phosphate buffer. The format is ADME. The method, boiled down:
as §2

Data set [18] is described as follows: Half-life measured in 0.1 N HCl; Stable. The following applies: buffer. The format is ADME. The method, boiled down:
as §2

Data set [19] is described as follows: Half-life measured in 1:1 ratio of MeOH and 0.1 N NaOH. It is filed as ADME. The following applies: 1:1 MeOH / 0.1 N NaOH. In short, it runs like this:
as §2

The test system of data set [20] is Rattus norvegicus. Description: Antihypertensive activity rating in conscious SHR after 24 h post dose at 50 mg/kg (po); Range 20-30%. The format is functional.
Data set [21] concerns Rattus norvegicus. Description: Antihypertensive activity rating in conscious SHR after 10 hr post dose at 50 mg/kg (po); Range 20-30%. The format is functional.
A short description of data set [22]: pKa value, measured in 67% DMF/water.
For data set [23], the system named is Rattus norvegicus. As to the kind of experiment: Antihypertensive activity in conscious spontaneously hypertensive rats 10 hr following 50 mg/kg p.o.; No significant reduction. The following applies: route oral. It is filed as functional.
Data set [24] deals with Rattus norvegicus. As to the kind of experiment: Antihypertensive activity rating in conscious SHR after 18 hr post dose at 50 mg/kg (po); 0=No significant reduction. It is filed as functional.
Data set [25] deals with Rattus norvegicus. Description: Antihypertensive activity rating in conscious SHR after 24 hr post dose at 10 mg/kg (po); 0=no significant reduction. The format is functional.
Data set [26] relates to Rattus norvegicus. Description: Antihypertensive activity rating in conscious SHR after 18 hr post dose at 50 mg/kg (po). The format is functional.
Data set [27] concerns Rattus norvegicus. Description: Antihypertensive activity rating in conscious SHR after 2 hr post dose at 10 mg/kg (po); Range 10-20%. The format is functional.
Data set [28] deals with Rattus norvegicus. As to the kind of experiment: Antihypertensive activity rating in conscious SHR after 2 hr post dose at 50 mg/kg (po). It is filed as functional.

SMILES strings stand for the structures. ≈ marks a conversion by molar mass, not a printed value.

With `Cc1ncc2cc(-c3c(Cl)cccc3Cl)c(O)nc2n1`, in the data set filed under Rattus norvegicus [1], the Decrease stood at 10%. The results for the Activity rating in the data set on Rattus norvegicus [2], with Rattus norvegicus [3] and with Rattus norvegicus [4] were 10%, 10% and 0%, respectively.
`Cc1ncc2cc(-c3c(Cl)cccc3Cl)c(NC(=O)c3ccc([N+](=O)[O-])cc3)nc2n1`: the Activity rating with Rattus norvegicus [5] and in the data set on Rattus norvegicus [6] was 0% each time.
In the case of `Cc1ncc2cc(-c3c(Cl)cccc3Cl)c(N)nc2n1`, the solubility in data set [7] came out at 4850 µg/mL (≈ 15.9 mM); in data set [8] it was 7 µg/mL (≈ 0.0229 mM). Moreover, the T1/2 result in data set [9] and in [15] was “Stable” each time. For the same compound, the Activity rating in the data set with Rattus norvegicus [10] is reported as 10%; in the data set with Rattus norvegicus [11] it was >30%; in the data set with Rattus norvegicus [12] it was 10%; with Rattus norvegicus [13] it was 10%; in the data set with Rattus norvegicus [14] it was >30%. In the data set listed under Rattus norvegicus [1], the Decrease is reported as 32%.
On to `Cc1ncc2cc(-c3c(Cl)cccc3Cl)c(NC(=O)c3ccco3)nc2n1`, for which the solubility in data set [7] was determined as 6600 µg/mL (≈ 16.5 mM); in [8] it was 220 µg/mL (≈ 0.551 mM). The pKa was determined as 4.3 in [16] and 10.7 in [22]. Further, the half-life is 360 h in data set [17] and 4 h in data set [19]. Moreover, the T1/2 result in data set [18] is “Stable”. Further, the Activity rating in the data set on Rattus norvegicus [10] is 10%; with Rattus norvegicus [20], 20%; in the data set with Rattus norvegicus [12], 10%; in the data set with Rattus norvegicus [13], 10%; in the data set with Rattus norvegicus [21], 20%; in the data set on Rattus norvegicus [6] it was 0%. The Decrease in the data set filed under Rattus norvegicus [1] was determined as 27%.
Take `Cc1ncc2cc(-c3c(Cl)cccc3Cl)c(NC(=O)NC(C)(C)C)nc2n1`: the Activity rating in the data set on Rattus norvegicus [23], in the data set on Rattus norvegicus [24] and in the data set on Rattus norvegicus [4] was 0% in each case.
`CCC(=O)Nc1nc2nc(C)ncc2cc1-c1c(Cl)cccc1Cl`: the Activity rating was 0 in the data set with Rattus norvegicus [25]; 10% with Rattus norvegicus [13]; >30% in the data set on Rattus norvegicus [14]; >30% in the data set on Rattus norvegicus [26]; 10% with Rattus norvegicus [27]; >30% with Rattus norvegicus [28]. In the data set filed under Rattus norvegicus [1], the Decrease is listed as 35%.
